Source: ChEMBL document CHEMBL4033795, “Design, Synthesis, and Structure-Activity Relationship Study of 2-Oxo-3,4-dihydropyrimido[4,5- d]pyrimidines as New Colony Stimulating Factor 1 Receptor (CSF1R) Kinase Inhibitors” (J Med Chem, 2018)

Experiments:
[1] = Half life in Sprague-Dawley rat at 25 mg/kg administered via oral gavage measured up to 72 hrs by LC/MS analysis; type: ADME, organism-based; conditions: in vivo
Summary of the method: (§1)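 Male Sprague-Dawley rats, 4–6 weeks old, acclimatised 1 week, were dosed iv at 5 mg/kg or by oral gavage at 25 mg/kg. Vehicle was 2% DMSO, 4% EtOH, 4% castor oil, 90% H2O. Blood was drawn by orbital sinus puncture from 2 min to 72 h into heparinized tubes. Plasma was assayed by LC/MS with propranolol as internal standard. Three animals per group.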

RAW264.7 [2] = assay: Antimigratory activity against mouse RAW264.7 cells assessed as inhibition of human LNCaP-MDV-CM mediated macrophage migration at 1.25 uM after 24 hrs by crystal violet staining based transwell assay relative to control; type: functional; conditions: RAW264.7, 24 h
Summary of the method: (§2)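 RAW264.7 cells, (2−4) × 10^5, were placed serum-free in the upper insert of a transwell. The lower chamber held conditioned medium from LNCaP cells grown 48 h in 10% FBS RPMI 1640 with 10 μM MDV3100 or DMSO. Compound at 0.625–5.0 μM was added to the top chamber for 24 h at 37 °C. Migrated cells were fixed in methanol, stained with 0.25% crystal violet and counted in six random fields at 200×. Three independent experiments.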

Homo sapiens = organism: Homo sapiens; assay: Selectivity ratio of IC50 for recombinant human His-tagged FLT3 (564 to 958 residues) expressed in baculovirus to IC50 for recombinant human His-tagged CSF1R cytoplasmic domain (538 to 910 residues) expressed in baculovirus
[3] = molecular target: Fibroblast growth factor receptor 1 (Homo sapiens, UniProt P11362); assay: Inhibition of cytoplasmic recombinant human His-tagged FGFR1 (308 to 731 residues) expressed in baculovirus using tyr4 peptide as substrate after 1 hr by FRET-based Z'-Lyte assay
[4] = Cmax in Sprague-Dawley rat at 25 mg/kg administered via oral gavage measured up to 72 hrs by LC/MS analysis; type: ADME, organism-based; design: dose 25 mg/kg, route oral; conditions: in vivo; summary of the method: as §1
[5] = molecular target: Ephrin type-A receptor 8 (Homo sapiens) (UniProt P29322); assay: Inhibition of recombinant human EPHA8 (Q608 to C920 residues) expressed in bacterial expression system at 100 nM by KINOMEscan assay relative to control
[6] = molecular target: Fibroblast growth factor receptor 4 (Homo sapiens, UniProt P22455); assay: Inhibition of cytoplasmic recombinant human His-tagged FGFR4 ([…] residues) expressed in baculovirus using tyr4 peptide as substrate after 1 hr by FRET-based Z'-Lyte assay
[7] = molecular target: Tyrosine-protein kinase ABL1 (Homo sapiens) (UniProt P00519); assay: Inhibition of human ABL1 (S229 to K512 residues) expressed in mammalian expression system at 100 nM by KINOMEscan assay relative to control
[8] = molecular target: Ephrin type-A receptor 1 (Homo sapiens) (UniProt P21709); assay: Inhibition of recombinant human EPHA1 (V588 to I913 residues) expressed in bacterial expression system at 100 nM by KINOMEscan assay relative to control
[9] = molecular target: Platelet-derived growth factor receptor beta (Homo sapiens, UniProt P09619); assay: Inhibition of recombinant human PDGFRbeta expressed in baculovirus using poly (4:1 Glu, Tyr) peptide as substrate after 1 hr by ADP-Glo assay
[10] = molecular target: Mast/stem cell growth factor receptor Kit (Homo sapiens, UniProt P10721); assay: Inhibition of recombinant cytoplasmic human His-tagged KIT expressed in baculovirus using […] peptide as substrate after 1 hr by FRET-based Z'-Lyte assay
[11] = molecular target: T1, Macrophage colony-stimulating factor 1 receptor (Mus musculus) (UniProt P09581); assay: Inhibition of CSF1R phosphorylation in mouse RAW264.7 cells preincubated for 6 hrs followed by CSF1 stimulation for 20 mins by Western blot analysis; type: cell-based
T1 sequence (whole entry): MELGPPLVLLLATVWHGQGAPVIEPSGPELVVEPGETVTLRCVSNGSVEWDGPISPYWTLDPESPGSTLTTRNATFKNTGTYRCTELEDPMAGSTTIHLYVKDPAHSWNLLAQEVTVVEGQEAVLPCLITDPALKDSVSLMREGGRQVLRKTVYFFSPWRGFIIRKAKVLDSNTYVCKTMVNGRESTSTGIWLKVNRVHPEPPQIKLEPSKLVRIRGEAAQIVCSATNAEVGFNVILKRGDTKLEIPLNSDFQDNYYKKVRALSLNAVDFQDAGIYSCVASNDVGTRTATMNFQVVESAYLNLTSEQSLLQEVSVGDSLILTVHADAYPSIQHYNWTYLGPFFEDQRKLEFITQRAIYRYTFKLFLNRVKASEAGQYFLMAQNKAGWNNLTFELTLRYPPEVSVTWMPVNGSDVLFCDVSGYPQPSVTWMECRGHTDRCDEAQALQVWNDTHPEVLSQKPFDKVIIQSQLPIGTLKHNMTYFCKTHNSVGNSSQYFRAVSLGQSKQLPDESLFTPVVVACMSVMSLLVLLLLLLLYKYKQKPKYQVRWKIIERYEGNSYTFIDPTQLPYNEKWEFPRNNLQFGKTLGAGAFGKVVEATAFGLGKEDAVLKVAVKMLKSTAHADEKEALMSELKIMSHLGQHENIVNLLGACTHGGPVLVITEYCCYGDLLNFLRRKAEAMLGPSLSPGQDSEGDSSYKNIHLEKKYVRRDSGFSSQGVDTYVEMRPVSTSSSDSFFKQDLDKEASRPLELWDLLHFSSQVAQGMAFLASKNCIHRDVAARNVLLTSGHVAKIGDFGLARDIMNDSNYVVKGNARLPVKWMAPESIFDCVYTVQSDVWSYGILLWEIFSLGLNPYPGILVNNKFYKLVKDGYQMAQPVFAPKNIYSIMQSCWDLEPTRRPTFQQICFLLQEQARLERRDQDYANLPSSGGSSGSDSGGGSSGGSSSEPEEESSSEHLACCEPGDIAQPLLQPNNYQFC
Summary of the method: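 RAW264.7 cells were seeded, incubated overnight and treated 6 h with graded compound concentrations, then stimulated 20 min with CSF-1 (50 ng/mL). Lysates were run on 8−12% SDS-PAGE and immunoblotted for p-CSF1R (Tyr723), CSF1R, p-AKT, AKT and GAPDH. Bands were quantified and normalized to GAPDH. Mean ± SEM of at least three experiments.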

RAW264.7 [12] = assay: Antimigratory activity against mouse RAW264.7 cells assessed as inhibition of human LNCaP-MDV-CM mediated macrophage migration at 2.5 uM after 24 hrs by crystal violet staining based transwell assay relative to control; type: functional; conditions: RAW264.7, 24 h; summary of the method: as §2
RAW264.7 [13] = assay: Inhibition of protumorigenic potential of mouse RAW264.7 cells assessed as abrogation of human LNCAP cell growth enhancement of macrophages at 0.016 uM co-cultured for 48 hrs by CCK8 assay relative to control; type: functional; conditions: RAW264.7, 48 h
Summary of the method: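 LNCaP cells, (2−4) × 10^5, were seeded in the lower transwell chamber. After 2 h, (1−2) × 10^6 RAW264.7 cells were added in a 0.4 μm insert. Compound at 0.016–2.0 μM was added to the top chamber and cells were cocultured 48 h at 37 °C. LNCaP cells were then imaged and counted by CCK8. Run three times, each in triplicate.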

Tyrosine-protein kinase ABL1 (Homo sapiens), sequence (P00519 whole entry, the tested form may be a part): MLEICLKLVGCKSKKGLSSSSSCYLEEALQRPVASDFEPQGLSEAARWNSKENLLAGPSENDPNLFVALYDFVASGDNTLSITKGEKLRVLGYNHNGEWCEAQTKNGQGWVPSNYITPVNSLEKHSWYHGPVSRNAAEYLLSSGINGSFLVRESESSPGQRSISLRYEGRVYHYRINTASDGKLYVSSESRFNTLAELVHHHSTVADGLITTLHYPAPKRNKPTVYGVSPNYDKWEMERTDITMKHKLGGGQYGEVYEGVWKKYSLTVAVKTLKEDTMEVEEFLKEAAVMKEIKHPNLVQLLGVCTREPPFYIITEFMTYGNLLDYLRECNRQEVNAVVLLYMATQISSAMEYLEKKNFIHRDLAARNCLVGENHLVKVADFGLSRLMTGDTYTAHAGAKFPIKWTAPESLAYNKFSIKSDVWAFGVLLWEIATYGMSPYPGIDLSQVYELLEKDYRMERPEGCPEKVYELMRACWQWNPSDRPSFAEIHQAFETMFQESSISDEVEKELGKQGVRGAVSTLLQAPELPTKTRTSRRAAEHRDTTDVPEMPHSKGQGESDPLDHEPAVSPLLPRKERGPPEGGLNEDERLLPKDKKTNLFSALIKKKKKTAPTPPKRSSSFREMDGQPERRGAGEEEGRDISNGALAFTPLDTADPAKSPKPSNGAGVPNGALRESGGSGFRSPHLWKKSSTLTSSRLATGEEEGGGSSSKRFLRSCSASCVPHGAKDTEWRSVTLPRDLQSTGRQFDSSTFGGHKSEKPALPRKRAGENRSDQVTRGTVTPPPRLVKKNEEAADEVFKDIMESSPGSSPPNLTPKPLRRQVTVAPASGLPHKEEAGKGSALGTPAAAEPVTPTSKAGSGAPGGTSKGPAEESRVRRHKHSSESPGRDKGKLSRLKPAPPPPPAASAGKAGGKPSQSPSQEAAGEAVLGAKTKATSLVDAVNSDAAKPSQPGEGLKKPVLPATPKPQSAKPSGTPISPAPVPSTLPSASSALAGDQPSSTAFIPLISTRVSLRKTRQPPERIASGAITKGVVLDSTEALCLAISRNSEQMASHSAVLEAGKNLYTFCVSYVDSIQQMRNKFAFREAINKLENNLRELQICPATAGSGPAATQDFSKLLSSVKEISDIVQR
Platelet-derived growth factor receptor beta, sequence (P09619 whole entry): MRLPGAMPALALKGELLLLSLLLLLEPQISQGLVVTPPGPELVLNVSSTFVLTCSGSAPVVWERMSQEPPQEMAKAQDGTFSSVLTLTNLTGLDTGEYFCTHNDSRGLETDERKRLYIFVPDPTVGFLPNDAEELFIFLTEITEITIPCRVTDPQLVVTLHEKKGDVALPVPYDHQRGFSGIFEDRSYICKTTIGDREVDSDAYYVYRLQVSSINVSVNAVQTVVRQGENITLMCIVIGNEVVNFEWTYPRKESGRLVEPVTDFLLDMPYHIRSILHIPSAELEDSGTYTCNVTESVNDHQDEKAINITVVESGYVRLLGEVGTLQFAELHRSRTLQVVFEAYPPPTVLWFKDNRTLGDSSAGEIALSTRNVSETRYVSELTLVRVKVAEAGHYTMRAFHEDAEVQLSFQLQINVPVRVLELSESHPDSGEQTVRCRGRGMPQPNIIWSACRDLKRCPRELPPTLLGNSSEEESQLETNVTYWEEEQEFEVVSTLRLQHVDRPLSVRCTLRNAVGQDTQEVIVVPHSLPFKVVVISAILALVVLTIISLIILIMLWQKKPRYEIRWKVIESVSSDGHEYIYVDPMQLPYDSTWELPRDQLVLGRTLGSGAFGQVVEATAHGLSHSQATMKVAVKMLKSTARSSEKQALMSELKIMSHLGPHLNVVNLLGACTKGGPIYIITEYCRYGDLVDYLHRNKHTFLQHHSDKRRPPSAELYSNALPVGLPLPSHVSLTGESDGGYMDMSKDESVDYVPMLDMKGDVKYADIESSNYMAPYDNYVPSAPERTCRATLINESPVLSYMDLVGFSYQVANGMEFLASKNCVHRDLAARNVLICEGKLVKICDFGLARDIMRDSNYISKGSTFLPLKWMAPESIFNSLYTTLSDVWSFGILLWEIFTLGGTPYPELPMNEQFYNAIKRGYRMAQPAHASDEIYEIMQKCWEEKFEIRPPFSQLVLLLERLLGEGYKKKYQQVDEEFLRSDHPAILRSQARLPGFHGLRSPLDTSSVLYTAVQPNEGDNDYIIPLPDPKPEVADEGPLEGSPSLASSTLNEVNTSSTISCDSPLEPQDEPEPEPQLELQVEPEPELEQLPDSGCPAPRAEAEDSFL
Fibroblast growth factor receptor 4, sequence (P22455 whole entry, the tested form may be a part): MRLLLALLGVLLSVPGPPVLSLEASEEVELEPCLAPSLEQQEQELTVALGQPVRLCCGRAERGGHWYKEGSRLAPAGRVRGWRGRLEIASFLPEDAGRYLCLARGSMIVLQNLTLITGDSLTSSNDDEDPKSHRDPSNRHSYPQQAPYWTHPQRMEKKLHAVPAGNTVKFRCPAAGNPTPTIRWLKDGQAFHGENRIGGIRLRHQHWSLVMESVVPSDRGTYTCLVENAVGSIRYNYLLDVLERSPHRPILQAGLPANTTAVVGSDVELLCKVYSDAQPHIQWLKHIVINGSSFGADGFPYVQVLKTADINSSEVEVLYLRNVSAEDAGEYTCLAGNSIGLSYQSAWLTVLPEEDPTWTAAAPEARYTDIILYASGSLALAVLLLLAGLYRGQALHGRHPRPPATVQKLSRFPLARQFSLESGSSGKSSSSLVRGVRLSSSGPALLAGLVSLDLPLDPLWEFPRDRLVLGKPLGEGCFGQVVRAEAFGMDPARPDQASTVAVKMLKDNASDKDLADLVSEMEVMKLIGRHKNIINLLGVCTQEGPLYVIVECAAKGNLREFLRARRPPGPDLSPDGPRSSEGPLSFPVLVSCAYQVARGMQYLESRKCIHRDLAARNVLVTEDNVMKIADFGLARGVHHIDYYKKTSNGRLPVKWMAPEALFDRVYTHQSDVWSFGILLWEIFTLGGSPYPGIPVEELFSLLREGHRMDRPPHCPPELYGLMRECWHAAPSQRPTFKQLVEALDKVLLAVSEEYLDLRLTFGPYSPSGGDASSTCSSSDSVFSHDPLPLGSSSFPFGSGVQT
Mast/stem cell growth factor receptor Kit, sequence (P10721 whole entry): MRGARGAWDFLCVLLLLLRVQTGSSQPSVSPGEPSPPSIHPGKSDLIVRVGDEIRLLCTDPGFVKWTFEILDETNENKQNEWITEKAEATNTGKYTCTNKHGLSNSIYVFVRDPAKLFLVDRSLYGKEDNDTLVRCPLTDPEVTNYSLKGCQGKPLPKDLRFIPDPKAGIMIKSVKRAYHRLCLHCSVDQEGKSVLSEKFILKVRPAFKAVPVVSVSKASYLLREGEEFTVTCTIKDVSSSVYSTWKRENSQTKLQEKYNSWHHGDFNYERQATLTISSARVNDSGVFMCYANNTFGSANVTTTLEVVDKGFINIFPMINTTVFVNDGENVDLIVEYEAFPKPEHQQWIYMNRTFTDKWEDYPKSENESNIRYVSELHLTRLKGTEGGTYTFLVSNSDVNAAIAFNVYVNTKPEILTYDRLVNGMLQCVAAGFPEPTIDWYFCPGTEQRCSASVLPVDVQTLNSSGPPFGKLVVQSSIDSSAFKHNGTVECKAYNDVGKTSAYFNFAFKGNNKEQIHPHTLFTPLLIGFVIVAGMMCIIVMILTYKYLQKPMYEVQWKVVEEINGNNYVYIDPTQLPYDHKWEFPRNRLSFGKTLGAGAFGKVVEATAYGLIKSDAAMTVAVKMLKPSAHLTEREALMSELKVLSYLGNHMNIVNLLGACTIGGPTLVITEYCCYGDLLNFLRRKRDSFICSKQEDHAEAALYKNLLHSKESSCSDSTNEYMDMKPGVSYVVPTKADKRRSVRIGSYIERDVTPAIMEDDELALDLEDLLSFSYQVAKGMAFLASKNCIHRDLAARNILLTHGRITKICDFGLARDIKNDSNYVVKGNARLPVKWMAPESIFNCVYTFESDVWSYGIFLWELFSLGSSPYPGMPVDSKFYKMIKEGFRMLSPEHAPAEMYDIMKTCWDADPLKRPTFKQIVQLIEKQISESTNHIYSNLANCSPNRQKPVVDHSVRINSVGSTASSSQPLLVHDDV
Fibroblast growth factor receptor 1, sequence (P11362 whole entry, the tested form may be a part): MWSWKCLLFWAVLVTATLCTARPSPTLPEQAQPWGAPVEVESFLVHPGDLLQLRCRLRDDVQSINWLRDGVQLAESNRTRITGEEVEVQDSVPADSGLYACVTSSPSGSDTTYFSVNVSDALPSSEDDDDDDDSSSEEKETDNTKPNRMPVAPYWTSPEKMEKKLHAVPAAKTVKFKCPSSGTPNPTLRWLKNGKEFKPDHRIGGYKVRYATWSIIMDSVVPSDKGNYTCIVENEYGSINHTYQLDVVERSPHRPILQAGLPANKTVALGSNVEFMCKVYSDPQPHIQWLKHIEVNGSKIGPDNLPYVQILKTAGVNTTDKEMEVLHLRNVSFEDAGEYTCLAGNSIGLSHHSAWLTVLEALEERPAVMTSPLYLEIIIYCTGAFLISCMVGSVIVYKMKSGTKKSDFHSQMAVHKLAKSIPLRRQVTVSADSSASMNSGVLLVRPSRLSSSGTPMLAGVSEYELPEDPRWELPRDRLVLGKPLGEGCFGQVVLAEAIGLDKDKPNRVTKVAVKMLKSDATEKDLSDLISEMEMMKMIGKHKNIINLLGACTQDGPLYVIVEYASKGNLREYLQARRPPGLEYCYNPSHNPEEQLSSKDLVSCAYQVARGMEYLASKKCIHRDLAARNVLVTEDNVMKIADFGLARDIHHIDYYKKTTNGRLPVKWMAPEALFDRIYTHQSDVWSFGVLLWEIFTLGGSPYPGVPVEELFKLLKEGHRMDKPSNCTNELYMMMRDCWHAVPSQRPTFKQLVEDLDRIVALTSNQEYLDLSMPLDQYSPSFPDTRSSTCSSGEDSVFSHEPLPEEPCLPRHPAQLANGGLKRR

- half-life [1]: 1.08 h
- Ratio IC50 (Homo sapiens): 10 to 35
- IC50 [3]: 10 nM
- Cmax [4]: 2520 ng/mL
- inhibition [5]: > 90%
- IC50 [6]: 167 nM
- inhibition [7]: > 90%
- inhibition [8]: > 90%
- IC50 [9]: 106 nM
- IC50 [10]: 30 nM
- inhibition [11]: Dose-dependent effect
SMILES: CCC(=O)N1CC[C@H](N2C(=O)N(c3cc(OC)ccc3Cl)Cc3cnc(Nc4ccc(N5CCN(C6COC6)CC5)c(C)c4)nc32)C1
- inhibition at 1.25 µM (RAW264.7 [2]): 52.7%
- inhibition at 2.5 µM (RAW264.7 [12]): 60.6%
- inhibition at 0.016 µM (RAW264.7 [13]): 63.4%
